Screens (PubChem)
Rows were chosen to be rich in hits. Some 2.5% of all compounds tested hit in one or more screens of this group.
MEKK3 PB1 HTS: raises or lowers MEK5 binding to the human MEKK3 PB1 domain | bead-based flow cytometry, Alexa488-MEK5 binding to MEKK3; actives lie on both sides; 0 = blocked by unlabeled MEK5, 100 = vehicle | binding response (% of control), % at 10 µM | 290,000 tested, 1.4% active | AID 1529;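 active = binding response more than 3 SD above or below the average of its plate-row segment, actives on both sides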;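 note: Alexa488 bead fluorescence after subtracting the streptavidin-only scavenger bead signal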
Rce1 inhib: inhibitors of yeast Ras-converting enzyme; Q03530; yeast membranes, quenched prenylated peptide cleavage fluorescence; calls only; 290,000 tested, 0.27% active; AID 2563;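 active = fall in fluorescence gain of 50% or more versus controls, with final raw signal at or below 3038400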;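 note: plate controls were neutral control wells for no effect and wells lacking membranes for full effect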
Target sequence (Q03530 whole entry, looked up): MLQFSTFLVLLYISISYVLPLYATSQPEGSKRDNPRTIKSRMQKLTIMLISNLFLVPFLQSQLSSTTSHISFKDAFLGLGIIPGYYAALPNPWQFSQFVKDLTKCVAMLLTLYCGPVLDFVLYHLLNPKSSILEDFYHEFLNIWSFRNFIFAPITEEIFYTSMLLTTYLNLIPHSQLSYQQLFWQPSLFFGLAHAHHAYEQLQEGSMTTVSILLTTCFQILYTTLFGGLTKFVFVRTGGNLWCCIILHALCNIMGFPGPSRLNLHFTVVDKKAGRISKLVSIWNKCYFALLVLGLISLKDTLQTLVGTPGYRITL
T cell HTS: T cell immune modulators affecting CD8 T cell-vesicle binding; 2C CD8+ T cell-vesicle binding, flow cytometry; stronger effect = lower value; response (vesicle binding), % at 7 µM; 330,000 tested, 0.068% active; AID 2052;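 active = response, share of CD8 T cells binding vesicles, and their 90th percentile fluorescence all below set limits, cut at about 80% in these data, passing the limit was not always enough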;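 note: values below 100% mean blocked vesicle binding to the CD8+ T cells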
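Assay system: 2C TCR transgenic mouse naive CD8+ T cells, MACS-purified | Read-out: CD8+ gate FL2 mean fluorescence as % of same-row positive control | Signal: High-throughput flow cytometry with anti-B7-1 and anti-CD8 staining | Timing: Binding step 1.5 h, 37 °C, antibody labelling 20 min, ice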
MEKK2 mut-MEK5: signal of MEK5 binding to mutant human MEKK2 PB1 domain; AID 1530; bead flow cytometry, Alexa488-MEK5 binding to MEKK2 mutant; percent response, % at 10 µM; 290,000 tested, 0.35% active; in the data active = percent response above about 24%, passing the limit was not always enough
MEKK2 WT-MEK5: raises or lowers MEK5 binding to wildtype human MEKK2 PB1 domain. Q9Y2U5. bead flow cytometry, Alexa488-MEK5 binding to MEKK2 WT; actives lie on both sides. binding response (% of control), % at 10 µM. 290,000 tested, 1.1% active. AID 1531; in the data active = binding response below about 67% or above about 130%
UCH37 DUB inh: blocks the human deubiquitinase UCH37 | purified proteasome/UCH37, Ub-AMC cleavage fluorescence | inhibition, % (test concentration not listed) | 330,000 tested, 0.33% active | AID 588478;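 active = mean inhibition over replicate wells above about 20%, limit read from the data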;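 note: 0% = compound-free wells with enzyme and 100% = wells lacking proteasome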
Target sequence (Q9Y5K5 whole entry, looked up): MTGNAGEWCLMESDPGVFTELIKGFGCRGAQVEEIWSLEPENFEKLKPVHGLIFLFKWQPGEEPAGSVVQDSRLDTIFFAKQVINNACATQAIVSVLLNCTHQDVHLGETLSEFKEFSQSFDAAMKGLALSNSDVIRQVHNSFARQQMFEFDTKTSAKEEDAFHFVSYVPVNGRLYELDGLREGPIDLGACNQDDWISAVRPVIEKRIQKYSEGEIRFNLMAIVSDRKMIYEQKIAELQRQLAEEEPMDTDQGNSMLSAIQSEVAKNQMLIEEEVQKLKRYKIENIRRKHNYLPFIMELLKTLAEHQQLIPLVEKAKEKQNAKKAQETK
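Signal – fluorescence, ex 355 nm, em 460 nm · System – Proteasome-bound UCH37 · Input – 0.15 nM proteasome as dispensed · Timing – 30 min preincubation with enzyme, 25 min cleavage at room temperature · Read-out basis – percent inhibition of cleavage signal versus uninhibited and no-proteasome wells · Medium – Tris-HCl pH 7.4 with ATP-MgCl2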
MEKK2wt confirm: raises or lowers MEK5 binding to wildtype human MEKK2, retest. shares compounds with MEKK3 PB1 HTS. binding response (% of control), % at 10 µM. AID 1892. 5,900 tested, 2.4% active. bead flow cytometry, Alexa488-MEK5 binding to MEKK2 WT; actives lie on both sides; in the data active = binding response below about 16% or above about 210%; inactive = in between
MEKK2mut confirm: signal of MEK5 binding to mutant human MEKK2, retest. shares compounds with MEKK3 PB1 HTS. bead flow cytometry, Alexa488-MEK5 binding to MEKK2 mutant. percent response, % at 10 µM. 5,900 tested, 2% active. AID 1893; in the data active = percent response mostly above about 71%, no sharp cut-off; inactive = mostly below about 38%;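 note: higher means compound restores mutant binding toward wildtype level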
MEKK3-MEK5 inh: confirmation of inhibitors of MEK5 binding to human MEKK3. shares compounds with MEKK3 PB1 HTS. binding response (% of control), % at 10 µM. AID 1894. 5,900 tested, 1.8% active. bead flow cytometry, Alexa488-MEK5 binding to MEKK3; stronger effect = lower value;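 active = binding response below 72% of control, or above a set upper limit, though filed actives all read lower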;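 note: 100% = DMSO only wells and 0% = binding blocked by excess unlabeled MEK5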
Starred values were filed as active, the others as inactive; i = inactive; / = no result given; [ ] = another dose, or the depositor's remark.

SMILES	MEKK3 PB1 HTS	Rce1 inhib	T cell HTS	MEKK2 mut-MEK5	MEKK2 WT-MEK5	UCH37 DUB inh	MEKK2wt confirm	MEKK2mut confirm	MEKK3-MEK5 inh
Cc1[nH]n(-c2ccccc2)c(=O)c1C=NN(C)c1ccccc1	/	/	/	/	/	4	/	/	/
CCN(CC)CCNC(=O)c1ccc(NC(=O)C2CCN(c3ncnc4sc(C)c(C)c34)CC2)cc1	105	i	240	16	147*	3	-5.0*[inhibitor]	9	90
COC(=O)N/N=C/c1cn(CCOc2ccccc2)c2ccccc12	-1.0*[inhibitor]	i	463	-38	-17*[inhibitor]	/	97	-7	102
C(=NN1CCOCC1)c1cccs1	/	/	/	/	/	2	/	/	/
Cn1c(=O)c2c(ncn2CC(=O)NN=C/C(Cl)=C/c2ccccc2)n(C)c1=O	/	/	/	/	/	6	/	/	/
Oc1ccccc1/C=N/Nc1cc(N2CCCC2)nc(N2CCCC2)n1	102	i	243	40	181*	/	152	22	107
Cc1ccc(S(=O)(=O)N(C)CCCC(=O)n2nc(C)cc2C)cc1	0.0*[inhibitor]	i	450	-39	0.0*[inhibitor]	1	103	-2	103
CCCCCc1cc(=O)oc2c(C(CCN3CCCCC3)c3cc(OC)c(OC)c(OC)c3)c(OC)cc(OC)c12 (stereo not drawn)	108	i	288	13	147*	0	155	25	102
O=C(O)CCC(=O)N1N=C(c2c(-c3ccccc3)c3cc(Cl)ccc3[nH]c2=O)CC1c1cccs1 (stereo not drawn)	134*	i	180	1	105	-33	102	-3	101
CCCCCCOc1ccc(N2C(=O)CC(NCCc3ccc(S(N)(=O)=O)cc3)C2=O)cc1 (stereo not drawn)	98	i	594	-2	100	4	/	/	/
COc1cccc(NC(=O)CSc2nnc(-c3ccc(C)cc3)o2)c1	82*[inhibitor]	i	329	-6	84	2	104	3	102
O=C(NN=Cc1cn[nH]c1-c1ccc(Cl)cc1)c1cccs1	/	/	/	/	/	-8	/	/	/
CN(C)C=NC(=S)Nc1ccc(Cl)cc1	/	/	/	/	/	4	/	/	/
O=C(Nc1ccccn1)C(=O)Nc1ccccn1	125	i	150	18	124	4	/	/	/
CC(=O)c1cccc(NC(=O)CCC2CCCC2)c1	2.0*[inhibitor]	i	342	-21	2.0*[inhibitor]	2	103	1	101
Cc1ccccc1NN=Cc1ccc(C#N)cc1	/	/	/	/	/	2	/	/	/
CCN(CC)S(=O)(=O)c1ccc(C)c(NC(=O)CN2CCN(C)CC2)c1	100	i	273	-4	97	-1	/	/	/
O=C(CN(Cc1ccccc1)S(=O)(=O)c1ccc(Br)cc1)NN=Cc1ccccc1C(=O)O	/	/	/	/	/	1	/	/	/
COc1ccc(-c2csc(NC(=O)c3cccc(S(=O)(=O)N4CCN(C)CC4)c3)n2)cc1	72*[inhibitor]	i	385	-8	102	-11	125	43	106
CCOC(=O)N1CCC(N2C(=O)c3ccccc3C2Nc2cc(C)cc(C)c2)CC1 (stereo not drawn)	128*	i	233	31	115	1	92	-10	96
COc1ccc(N2CCN(CC(=O)c3ccccc3)CC2)cc1	101	i	191	10	112	5	/	/	/
NC(=S)N=Nc1c(O)n(Cc2ccc(Br)cc2)c2ccccc12	101	i	250	-2	94	/	/	/	/
Cc1ccc(C=NNC(=O)Cc2ccc(Cl)cc2)s1	/	/	/	/	/	-3	/	/	/
Cc1cc(N=Nc2ccc(C)c(N=Nc3cc(C)c(N)cc3N)c2)c(N)cc1N	67*[inhibitor]	i	93	-7	76	/	89	10	70*
COc1cc(C2C(C(=O)c3ccc(C)o3)=C(O)C(=O)N2c2cc(C)on2)cc(OC)c1OC (stereo not drawn)	/	i	165	/	/	2	/	/	/
SMILES	MEKK3 PB1 HTS	Rce1 inhib	T cell HTS	MEKK2 mut-MEK5	MEKK2 WT-MEK5	UCH37 DUB inh	MEKK2wt confirm	MEKK2mut confirm	MEKK3-MEK5 inh
CCOc1ccccc1C=Nn1c(C)nc2ccccc2c1=O	/	/	/	/	/	1	/	/	/
N#C/C(=N\Nc1ccc(Cl)c(Cl)c1)C(=O)C1CC1	45*[inhibitor]	i	258	-8	45*[inhibitor]	/	94	-2	99
COc1ccc(/C=C2/C(=O)N(Cc3ccccc3)N=C2C)cc1	128*	i	922	3	104	6	98	2	93
COc1ccc(S(=O)(=O)NCC2CCCO2)cc1NC(=O)c1ccccc1 (stereo not drawn)	94	i	680	-5	92	4	/	/	/
O=C(NN=Cc1cc2c(cc1Cl)OCO2)c1cccc(Br)c1	/	/	/	/	/	-7	/	/	/
COc1cccc(C2C3=C(N=c4sc(=Cc5ccc(O)cc5)c(=O)n42)c2ccccc2CC3)c1OC (stereo not drawn)	/	/	/	/	/	1	/	/	/
CC(/C=C/c1ccccc1)=NNC(=O)CNC(=O)c1ccccc1F	/	/	/	/	/	4	/	/	/
CCCCCCOc1ccc(NC(=O)CC2C(=O)N(CC)C(=S)N2Cc2ccco2)cc1 (stereo not drawn)	110	i	920	3	141*	4	111	3	107
Cc1ccc2cc(C#N)c(SCC(=O)N3CCCC3)nc2c1	45*[inhibitor]	i	425	-11	43*[inhibitor]	6	94	-8	95
COCCCNC(=O)c1ccc2nc(Cc3ccc(OC)cc3)oc2c1	38*[inhibitor]	i	154	-15	16*[inhibitor]	4	104	2	104
CN(CC(=O)Nc1cccc2c1CCCC2)S(=O)(=O)c1ccc(Br)cc1	94	i	575	-3	94	5	/	/	/
CCOc1cc(CNC2CCCC2)cc(Cl)c1OCc1ccccc1	105	i	182	22	141*	-1	115	19	103
CCC(=NNC(N)=O)c1ccc(OC)c(OC)c1	/	/	/	/	/	4	/	/	/
O=C1c2ccccc2N2C(=O)c3ccccc3C2N1Cc1ccccc1 (stereo not drawn)	130*	i	134	32	112	1	103	-3	102
O=C(NN=Cc1ccc(Cl)cc1)c1n[nH]c2c1CCCC2	/	/	/	/	/	3	/	/	/
CCN(CC)CCCN(C(=O)c1ccc(Br)cc1)c1nc(-c2ccc(OC)cc2)cs1	100	i	184	24*	176*	4	152	21	78
O=C(NCCCN1CCCC1)c1cc2c(Cl)nc3ccccc3c2s1	103	i	195	17	142*	4	143	21	107
Cc1cccc(C=Nn2c(-c3cc(-c4ccccc4)n[nH]3)n[nH]c2=S)c1	/	/	/	/	/	4	/	/	/
Cc1c(Cl)c([N+](=O)[O-])nn1CCCC(=O)N(Cc1ccccc1)Cc1ccccc1	141*	i	163	0	108	3	88	-8	89
